Source: ChEMBL document CHEMBL1146239, “Kadsuphilols A-H, oxygenated lignans from Kadsura philippinensis” (J Nat Prod, 2007)

Key:
Assay type in all cases: functional
[1] = DPPH radical scavenging activity at 25 uM
Procedure, shortened: (§1)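 Compound dilutions prepared in 100% DMSO, mixed with 100 µM DPPH in ethanol at 37 °C, shaken vigorously and left to stand 30 min. Absorbance read at 517 nm by UV-vis spectrophotometry. Scavenging reported as percent at 100, 50, 25, 12.5 and 6.25 µM. Vitamins C and E served as standards.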

[2] = DPPH radical scavenging activity at 12.5 uM; procedure, shortened: as §1
[3] = DPPH radical scavenging activity at 50 uM; procedure, shortened: as §1
[4] = DPPH radical scavenging activity at 6.25 uM; procedure, shortened: as §1
[5] = DPPH radical scavenging activity at 100 uM; procedure, shortened: as §1

C/C=C(\C)C(=O)O[C@H]1[C@@](C)(O)[C@@H](C)[C@H]2O[C@@]13CC(=O)C(OC)=C(OC)C31COc3c4c(cc2c31)OCO4 (stereo not given in full)
Activity [1]: -3.2%
Activity [2]: -4.7%
Activity [3]: -3.7%
Activity [4]: -5.3%
Activity [5]: -2.8%

COc1cc2c(c(O)c1OC)-c1c(cc3c(c1OC)OCO3)[C@H](OC(=O)c1ccccc1)[C@H](C)[C@H](C)[C@H]2OC(C)=O
Activity [1]: -32.2%
Activity [2]: -33.8%
Activity [3]: -30.8%
Activity [4]: -35.6%
Activity [5]: -23.1%

COc1cc2c(c(OC)c1O)-c1c(cc(OC)c(OC)c1O)C[C@@H](C)[C@@H](C)[C@H]2OC(=O)/C=C/c1ccccc1
Activity [1]: 32.2%
Activity [2]: 28.1%
Activity [3]: 34.4%
Activity [4]: 10%
Activity [5]: 38.1%

C/C=C(\C)C(=O)O[C@H]1c2cc3c(c(OC)c2-c2c(cc(OC)c(OC)c2O)[C@H](OC(=O)/C(C)=C/C)[C@@]2(CO2)[C@H]1C)OCO3
Activity [1]: 48.1%
Activity [2]: 46.2%
Activity [3]: 51.4%
Activity [4]: 47.4%
inhibition [5]: 54.7%

C/C=C(\C)C(=O)O[C@H]1[C@@](C)(O)[C@@H](C)[C@H]2O[C@@]13CC(OC)=C(OC)C(=O)C31COc3c4c(cc2c31)OCO4 (stereo not given in full)
Activity [1]: 6.1%
Activity [2]: 3.9%
Activity [3]: 6.6%
Activity [4]: 3.9%
Activity [5]: 8.4%

COc1cc2c(c(O)c1OC)-c1c(cc3c(c1OC)OCO3)[C@H](O)[C@H](C)[C@H](C)C2
Activity [1]: -10.7%
Activity [2]: -18.5%
Activity [3]: -1.6%
Activity [4]: -38.9%
Activity [5]: -4.2%

C/C=C(\C)C(=O)O[C@@H]1C2=CC(OC)=C(OC)C(=O)C23COc2c4c(cc(c23)[C@@H](OC(=O)c2ccccc2)[C@H](C)[C@]1(C)O)OCO4 (stereo not given in full)
Activity [1]: 11.4%
Activity [2]: 10.3%
Activity [3]: 12.8%
Activity [4]: 8.6%
Activity [5]: 12.9%

VITAMIN E
Activity [1]: 12.6%
Activity [2]: 4.9%
Activity [3]: 12.9%
Activity [4]: 1.3%
Activity [5]: 17.6%

C/C=C(\C)C(=O)O[C@@H]1c2cc3c(c4c2C2(CO4)C(=O)C(OC)=C(OC)C=C2[C@@H](OC(=O)c2ccccc2)[C@@](C)(O)[C@H]1C)OCO3 (stereo not given in full)
Activity [1]: 32%
Activity [2]: 13.8%
Activity [3]: 33.9%
Activity [4]: 20.2%
Activity [5]: 35.6%

O=C1O[C@H]([C@@H](O)CO)C(O)=C1O
Activity [1]: 24.9%
Activity [2]: 20.7%
Activity [3]: 36.7%
Activity [4]: 19.2%
Activity [5]: 39%
